Consider 15 compounds from ChEMBL document CHEMBL4017509, “A Dual Modulator of Farnesoid X Receptor and Soluble Epoxide Hydrolase To Counter Nonalcoholic Steatohepatitis” (J Med Chem, 2017).

As usually defined, the inhibition is the share of the control response that was lost under treatment. The Emax is the size of the effect at its maximum, as opposed to the concentration needed. As usually defined, the EC50 is the concentration that produces a half-maximal response. The low end stands for an effect from little substance, the high end for a need for much substance. What is called solubility is the dissolved amount per volume that the medium holds. Lower therefore signals little dissolved substance. One may read the IC50 as the concentration at which inhibition is half-maximal.

The target of data set [1] is T1, Bifunctional epoxide hydrolase 2 (Homo sapiens) (UniProt P34913).
T1 sequence (whole entry): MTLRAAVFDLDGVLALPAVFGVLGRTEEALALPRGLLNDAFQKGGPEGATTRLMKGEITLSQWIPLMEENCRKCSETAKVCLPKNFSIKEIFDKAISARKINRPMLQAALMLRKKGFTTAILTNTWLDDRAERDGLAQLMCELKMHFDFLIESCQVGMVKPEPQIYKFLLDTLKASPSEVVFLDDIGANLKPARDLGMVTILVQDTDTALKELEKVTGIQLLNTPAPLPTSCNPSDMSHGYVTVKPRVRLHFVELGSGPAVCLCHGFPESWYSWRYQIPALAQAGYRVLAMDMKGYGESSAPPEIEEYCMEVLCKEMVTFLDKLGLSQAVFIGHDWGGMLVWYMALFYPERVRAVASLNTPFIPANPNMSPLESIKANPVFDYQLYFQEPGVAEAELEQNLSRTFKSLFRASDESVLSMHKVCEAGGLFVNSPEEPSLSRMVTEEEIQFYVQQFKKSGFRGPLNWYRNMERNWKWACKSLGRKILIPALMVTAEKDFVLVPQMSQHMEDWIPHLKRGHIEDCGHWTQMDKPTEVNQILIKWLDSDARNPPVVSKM
Nature of the data set: Inhibition of recombinant human sEH at 50 uM using PHOME as substrate preincubated for 30 mins followed by substrate addition measured for 30 mins by fluorescence photometric method. The gist of the method:
(§1)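 Recombinant human sEH in Bis-Tris buffer pH 7, 0.1 mg/mL BSA, 0.01% Triton X-100 (final), preincubated 30 min at room temperature with compound (1% DMSO final). PHOME added at 50 μM final; 6-methoxynaphthaldehyde fluorescence read each minute for 30 min.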

Data set [2] concerns the target T2, Bile acid receptor (Homo sapiens) (UniProt Q96RI1).
T2 sequence (whole entry): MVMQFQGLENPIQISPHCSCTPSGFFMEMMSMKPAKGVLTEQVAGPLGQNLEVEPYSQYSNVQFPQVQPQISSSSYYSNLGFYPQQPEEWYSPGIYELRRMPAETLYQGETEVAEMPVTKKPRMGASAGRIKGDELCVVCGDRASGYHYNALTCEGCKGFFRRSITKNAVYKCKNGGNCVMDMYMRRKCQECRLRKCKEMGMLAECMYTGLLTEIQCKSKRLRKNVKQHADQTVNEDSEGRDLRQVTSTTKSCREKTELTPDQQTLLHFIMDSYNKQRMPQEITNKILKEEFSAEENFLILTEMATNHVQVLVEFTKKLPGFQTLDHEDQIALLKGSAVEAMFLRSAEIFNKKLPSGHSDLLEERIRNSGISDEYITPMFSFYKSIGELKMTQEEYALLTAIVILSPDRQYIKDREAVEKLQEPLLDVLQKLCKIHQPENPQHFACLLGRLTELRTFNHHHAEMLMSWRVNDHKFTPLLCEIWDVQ
As to the kind of experiment: Transactivation of human FXR expressed in human HeLa cells co-expressing BSEP at 50 uM after 24 hrs by dual-glo luciferase reporter gene assay relative to GW4064. Type of data set: cell-based. The gist of the method:
(§2)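 HeLa cells in DMEM/10% FCS at 37 °C, 5% CO2; switched to 0.5% charcoal-stripped FCS before calcium phosphate co-transfection with pcDNA3-hFXR, pSG5-hRXR, BSEP promoter–firefly luciferase reporter and pRL-SV40 renilla. Compound in 0.1% DMSO, phenol red-free medium, 24 h.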

In data set [3] the target is T3, Bile acid receptor (Homo sapiens, UniProt Q96RI1).
T3 sequence (Q96RI1 whole entry): T2 sequence (whole entry)
Nature of the data set: Transactivation of human FXR expressed in human HeLa cells co-expressing BSEP after 24 hrs by dual-glo luciferase reporter gene assay. Type of data set: cell-based. In a few lines: as §2
(Reporter assays use an easily measured gene product as a stand-in for the process of interest.)

Data set [4] deals with T2, Bile acid receptor (Homo sapiens). Nature of the data set: Transactivation of FXR in human HepG2 cells assessed as BSEP mRNA expression at 1 uM after 8 to 16 hrs by SYBR green based qRT-PCR analysis relative to DMSO control. Type of data set: cell-based. In a few lines:
(§3)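 HepG2 cells incubated with test compound (0.1 and 1 μM) or 0.1% DMSO for 8 or 16 h, washed in cold PBS, RNA extracted; target mRNA by SYBR Green qRT-PCR, duplicate samples, ≥4 independent experiments; comparative ΔΔCt with GAPDH reference, vehicle set as 100%.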
Background: Real-time PCR tracks product formation cycle by cycle.

For data set [5] the target is unchanged. As to the kind of experiment: Transactivation of FXR in human HepG2 cells assessed as SREBP1c mRNA expression at 1 uM after 8 to 16 hrs by SYBR green based qRT-PCR analysis relative to DMSO control. It is filed as cell-based. In a few lines:
as §3

The target of data set [6] is T1, Bifunctional epoxide hydrolase 2 (Homo sapiens). As to the kind of experiment: Inhibition of sEH in human HuT-78 cells assessed as reduction in Pam3CSK4-stimulated TNFalpha release preincubated for 24 hrs followed by Pam3CSK4 addition measured after 18 hrs by ELISA. It is filed as cell-based. The gist of the method: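 HuT-78 cells in RPMI 1640 with 10% heat-inactivated FCS, 2.0 × 10^6 cells/well, exposed to compound (0.1% DMSO) for 24 h; medium then replaced with fresh compound plus Pam3CSK4 20 ng/mL for 18 h; supernatant TNFα measured by ELISA (absorbance 450 nm); each concentration repeated independently at least three times.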
Background: In an ELISA, binding on a coated surface is turned into a signal by an enzyme label.

Data set [7] has the same target. As to the kind of experiment: Inhibition of sEH in primary human monocytes-derived macrophages assessed as reduction in LPS-stimulated IL-12p70 release at 1 uM after 16 hrs by cytometric bead array method. It is filed as cell-based. In a few lines:
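Human blood monocytes isolated by dextran sedimentation/Nycoprep and adherence, differentiated to macrophages with GM-CSF 10 ng/mL for 7 days plus IFNγ 10 ng/mL for final 48 h; stimulated with LPS 100 ng/mL together with compound for 16 h; supernatant IL-12p70 measured by cytometric bead array on flow cytometer.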

Data set [8] deals with T2, Bile acid receptor (Homo sapiens). As to the kind of experiment: Transactivation of FXR in human HepG2 cells assessed as SHP mRNA expression at 1 uM after 8 to 16 hrs by SYBR green based qRT-PCR analysis relative to DMSO control. It is filed as cell-based. The gist of the method:
as §3

Data set [9] shares this target. Nature of the data set: Transactivation of FXR in human HepG2 cells assessed as FGF19 mRNA expression at 1 uM after 8 to 16 hrs by SYBR green based qRT-PCR analysis relative to DMSO control. Type of data set: cell-based. The gist of the method: as §3
Data set [10] addresses T1, Bifunctional epoxide hydrolase 2 (Homo sapiens). As to the kind of experiment: Inhibition of sEH in human HepG2 cells assessed as NF-kappaB mRNA expression at 1 uM after 8 to 16 hrs by SYBR green based qRT-PCR analysis relative to DMSO control. It is filed as cell-based. In a few lines:
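HepG2 cells treated with compound or 0.1% DMSO vehicle; NF-κB mRNA quantified by SYBR Green qRT-PCR, comparative ΔΔCt with GAPDH reference; expressed as % of vehicle (100%).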

For data set [11] the target is unchanged. As to the kind of experiment: Inhibition of sEH in human HepG2 cells assessed as NF-kappaB mRNA expression at 10 uM after 8 to 16 hrs by SYBR green based qRT-PCR analysis relative to DMSO control. Type of data set: cell-based.
Data set [12] shares this target. As to the kind of experiment: Inhibition of sEH in primary human monocytes-derived macrophages assessed as reduction in LPS-stimulated IL-12p70 release at 10 uM after 16 hrs by cytometric bead array method. Type of data set: cell-based. In a few lines:
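Blood monocytes isolated by dextran sedimentation and Nycoprep gradient, adherence-selected 1 h, differentiated with GM-CSF 10 ng/mL for 7 days plus IFNγ 10 ng/mL for last 48 h. Stimulated with LPS 100 ng/mL plus compound for 16 h; supernatant IL-10 and IL-12p70 measured by cytometric bead array flow cytometry.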

Data set [13] in a line: Aqueous solubility of compound at 5 mg after 24 hrs by HPLC analysis. Type of data set: physicochemical.
Data set [14] addresses T4, Bifunctional epoxide hydrolase 2 (Homo sapiens, UniProt P34913).
T4 sequence (P34913 whole entry): T1 sequence (whole entry)
Nature of the data set: Inhibition of recombinant human sEH using PHOME as substrate preincubated for 30 mins followed by substrate addition measured for 30 mins by fluorescence photometric method. Conditions: read-out: IC50. The gist of the method: as §1

Data set [15] has as its target T3, Bile acid receptor. Nature of the data set: Transactivation of FXR in human HepG2 cells assessed as CYP7A1 mRNA expression at 3 uM after 8 to 16 hrs by SYBR green based qRT-PCR analysis relative to DMSO control. Type of data set: ADME, cell-based. In a few lines: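 HepG2 cells treated 8 or 16 h with compound or 0.1% DMSO, washed in cold PBS, RNA extracted; SYBR Green qRT-PCR in duplicate, ≥4 independent experiments (n = 3 for CD36/FAM3A). ΔΔCt method with GAPDH reference; expression as % of vehicle (100%). Pioglitazone 1 μM used as positive control for the PPARγ genes.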

The test system of the next data set is Liver. Nature of the data set: Drug level in Sprague-Dawley rat liver microsomes treated with 4-(tert-Butyl)-N-(2-chloro-4-(methylsulfonamido)benzyl)-benzamide at 10 uM preincubated with NADPH regenerating system for 5 mins followed by addition of liver microsomes by LC-MS/MS method. Type of data set: ADME, microsome.

The source made the active and inactive calls. The calls are words filed in the database; no cut-off is given here.

For the compound `COc1ccc(C(=O)NCc2ccc(C(=O)O)cc2)cc1OC`, the inhibition in data set [1] was determined as 26%. In data set [2], this compound displayed an Emax of 18%. This compound also yielded an EC50 at Bile acid receptor [3] of 0.37 µM.
In the same order, the values of `Cc1ccc(C(=O)NCc2ccc(C(=O)O)cc2)cc1C` are 52%, 12% and 0.32 µM.
On to `CC[C@H]1[C@@H](O)[C@@H]2[C@H](CC[C@]3(C)[C@@H]([C@H](C)CCC(=O)O)CC[C@@H]23)[C@@]2(C)CC[C@@H](O)C[C@@H]12`, for which the Activity stood at 970% in data set [4], 51% in [5], 416% in [8] and 640% in [9]. Also, the inhibition result in [6] was “inactive”. Moreover, the inhibition result in data set [7] was “Active”. The inhibition in data set [10] worked out at 29%.
As for `CC(C)(C)c1ccc(C(=O)NCc2cccc(C(=O)O)c2)cc1`, the inhibition in data set [1] is 26%. The Emax in [2] was 14%. Besides, the half-maximal effective concentration (EC50) at Bile acid receptor [3] was found to be 1.7 µM.
On to `O=C(Nc1ccc(I)cc1)NC1CCCCC1`, for which the inhibition in [11] stood at 22.9%. The inhibition result in [12] is “Active”.
For the compound `O=C(O)c1ccc(CNC(=O)c2ccc3ccccc3c2)cc1`, the inhibition in [1] came out at 45%. In addition, in data set [2], the Emax was 18%. At Bile acid receptor [3], this compound yielded an EC50 of 1.36 µM.
With `CC(C)(C)c1ccc(C(=O)NCc2ccc(NC(=O)C(F)(F)F)cc2Cl)cc1`, in data set [13], the solubility at 24 h is less than 0.1 µg/mL. Also, the concentration for half-maximal inhibition (IC50) in data set [14] came out at 0.0089 µM. Further, in [2], the maximum response (Emax) amounted to 21%. This compound came in with a 50% effective concentration (EC50) on Bile acid receptor [3] of 0.014 µM.
Regarding `CC(C)(C)c1ccc(C(=O)NCc2ccc(C(=O)O)c(Cl)c2)cc1`, the inhibition in data set [1] was determined as 50%. In [2], this compound came in with an Emax of 21%. This compound registered an EC50 on Bile acid receptor [3] of 0.0088 µM.
For `C[C@@H]1C[C@H]2[C@@H]3CCC4=CC(=O)C=C[C@]4(C)[C@@]3(F)[C@@H](O)C[C@]2(C)[C@@]1(O)C(=O)CO`, the inhibition in data set [10] worked out at 59.4%.
`Cc1cc(CNC(=O)c2ccc(C(C)(C)C)cc2)ccc1C(=O)O`: the inhibition in data set [1] amounted to 53%. In data set [2], this compound registered an Emax of 14%. On Bile acid receptor [3], this compound showed an EC50 of 0.16 µM.
Take `CC(C)c1onc(-c2c(Cl)cccc2Cl)c1COc1ccc(/C=C/c2cccc(C(=O)O)c2)c(Cl)c1`: the Activity at Bile acid receptor [15] came to 0.03%.
Turning to `CC(NC(=O)c1ccc(C(C)(C)C)cc1)c1ccc(C(=O)O)cc1` (stereo not given), the inhibition in data set [1] is 37%. Moreover, the Emax in data set [2] stood at 24%. For the same compound, the EC50 at Bile acid receptor [3] amounted to 0.076 µM.
With `O=C(O)c1ccc(CNC(=O)c2ccccc2)cc1`, the inhibition in data set [1] came out at 16%. Moreover, the maximal effect (Emax) in data set [2] worked out at 12%.
As for `CC(C)(CO)c1ccc(C(=O)NCc2ccc(NS(C)(=O)=O)cc2Cl)cc1`, the Drug metabolism entry in the data set on Liver is given as “Metabolite_Detected”.
The same measure, in the same setting: then `CC(C)(C)c1ccc(C(=O)NCc2ccc(N)cc2Cl)cc1`, with “Metabolite_Detected”.
